Data as given in ChEMBL document CHEMBL1142114, “Kaurane diterpenoids from Isodon excisus inhibit LPS-induced NF-kappaB activation and NO production in macrophage RAW264.7 cells” (J Nat Prod, 2007).
Active and inactive are the calls of the source. No cut-off for these calls is given here.

Assays:
Type in all cases: functional, cell-based
RAW264.7 [1] = assay: Inhibition of NF-kappaB activation in LPS-stimulated RAW264.7 cells after 24 hrs; details: Mus musculus, RAW264.7, 24 h
How it was run: (§1)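 RAW264.7 cells transfected with a reporter plasmid carrying eight kappaB elements driving secreted alkaline phosphatase, seeded 5 × 10^4 cells/well. After 3 h at 37 °C, cells were given compound (0.1–10 µM) plus LPS 1 µg/mL for 24 h. SEAP activity was read at 405 nm with p-nitrophenyl phosphate substrate in diethanolamine/MgCl2/L-homoarginine buffer. IC50 is relative to vehicle control, mean ± SD of three experiments.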

RAW264.7 [2] = assay: Inhibition of NO production in LPS-stimulated RAW264.7 cells after 24 hrs; details: Mus musculus, RAW264.7, 24 h
How it was run: (§2)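 RAW264.7 cells (1 × 10^5/well) were stimulated with LPS 1 µg/mL for 24 h with or without compound (0.1, 0.3, 1, 3, 10 µM). Nitrite in the culture supernatant was measured with Griess reagent. The remaining cells were checked for viability by MTT. IC50 is relative to vehicle control, mean ± SD of three separate experiments.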

RAW264.7 [3] = assay: Inhibition of NO production in LPS-stimulated RAW264.7 cells at 10 uM after 24 hrs; details: Mus musculus; how it was run: as §2
RAW264.7 [4] = assay: Inhibition of NF-kappaB activation in LPS-stimulated RAW264.7 cells at 10 uM after 24 hrs; details: Mus musculus; how it was run: as §1

Row | SMILES | IC50 (RAW264.7 [1]) | IC50 (RAW264.7 [2]) | Activity (RAW264.7 [3]) | Activity (RAW264.7 [4])
1 | C=C1[C@@H]2C[C@H](O)[C@H]3[C@]4(C)CC[C@@H](O)[C@@](C)(COC(C)=O)[C@H]4CC[C@]3(C2)[C@@H]1O [EXCISUSIN C] | > 10000 nM | > 10000 nM | inactive | inactive
2 | C=C1C(=O)[C@]23C[C@H]1C[C@H](OC(C)=O)[C@H]2[C@@]1(C)[C@H]([C@@H](O)C3)C(C)(C)[C@@H](O)C[C@@H]1O [EXCISUSIN D] | 3210 nM | 2890 nM | – | –
3 | C=C1C(=O)[C@@]23CC[C@H]4[C@@](C)(CCC(=O)[C@@]4(C)COC(C)=O)[C@@H]2[C@@H](O)C[C@@H]1C3 [EXCISUSIN E] | 1020 nM | 1360 nM | – | –
4 | C=C1C(=O)[C@]23C[C@H]1C[C@H](O)[C@H]2[C@@]1(C)[C@H]([C@@H](O)C3)C(C)(C)[C@@H](OC(C)=O)C[C@@H]1O [INFLEXANIN B] | 1820 nM | 2520 nM | – | –
5 | C=C1C(=O)[C@]23C[C@H]1C[C@H](O)[C@H]2[C@]1(C)CCC(=O)C(C)(C)[C@H]1[C@@H](O)C3 [INFLEXARABDONIN I] | 1150 nM | 1240 nM | – | –
6 | C=C1C(=O)[C@]23C[C@H]1C[C@H](OC(C)=O)[C@H]2[C@@]1(C)[C@H]([C@@H](O)C3)C(C)(C)[C@@H](OC(C)=O)C[C@@H]1O [INFLEXINOL] | 440 nM | 940 nM | – | –
7 | C=C1C(=O)[C@@]23CC(=O)[C@@H]4C(C)(C)[C@@H](OC(C)=O)C[C@H](O)[C@@]4(C)[C@@H]2[C@@H](OC(C)=O)C[C@@H]1C3 [INFLEXIN] | 230 nM | 690 nM | – | –
8 | N=C(N)NN [PIMAGEDINE] | – | 32200 nM | – | –

The next lines start with results.

Row | IC50 (RAW264.7 [1]) | IC50 (RAW264.7 [2]) | SMILES | Activity (RAW264.7 [3]) | Activity (RAW264.7 [4])
9 | 1150 nM | – | C=C1C(=O)O[C@@H]2C3O[C@]3(C)CC/C=C(\C)CC[C@@H]12 (stereo not given in full) | – | –
10 | 900 nM | 670 nM | C=C1C(=O)[C@@]23CC[C@@H]4[C@](C)(CO)[C@@H](OC(C)=O)CC[C@@]4(C)[C@@H]2[C@@H](O)C[C@@H]1C3 [EXCISUSIN A] | – | –
11 | 260 nM | 560 nM | C=C1C(=O)[C@@]23CC[C@@H]4C(C)(C)[C@@H](OC(C)=O)C[C@H](O)[C@@]4(C)[C@@H]2[C@@H](O)C[C@@H]1C3 [EXCISUSIN B] | – | –
12 | 400 nM | 630 nM | C=C1C(=O)[C@]23C[C@H]1C[C@H](O)[C@H]2[C@]1(C)CC[C@H](OC(C)=O)C(C)(C)[C@H]1[C@@H](O)C3 [INFLEXANIN A] | – | –
13 | > 10000 nM | > 10000 nM | C=C1[C@@H]2C[C@H](OC(C)=O)[C@@H]3[C@](C2)(C[C@H](O)[C@@H]2C(C)(C)[C@@H](OC(C)=O)C[C@H](O)[C@]23C)[C@@H]1O [INFLEXARABDONIN A] | inactive | inactive
14 | 240 nM | 480 nM | C=C1C(=O)[C@@]23CC[C@@H]4C(C)(C)[C@@H](OC(C)=O)C[C@H](O)[C@@]4(C)[C@@H]2[C@@H](OC(C)=O)C[C@@H]1C3 [INFLEXARABDONIN G] | – | –
